Results published in article PMC2695835 (Bioorganic & medicinal chemistry, 2009).
Several values for one entry are separate records, joined by “and”; a condition that tells them apart may be missing. Equal entries are not always repeated. Where two headings read alike, the source gives them in different places. Marks after values point to notes of the source that are not given here.

Columns and labels:
GIVA cPLA2 [1] = target: T1, GIVA cPLA2 (Homo sapiens, UniProt P47712); test: In vitro GIVA cPLA2 inhibition, mixed micellar modified Dole assay; assay type: biochemical; settings: mole fraction of inhibitor in total substrate interface required to inhibit the enzyme by 50%; mixed micelles
T1 sequence (P47712 1-749): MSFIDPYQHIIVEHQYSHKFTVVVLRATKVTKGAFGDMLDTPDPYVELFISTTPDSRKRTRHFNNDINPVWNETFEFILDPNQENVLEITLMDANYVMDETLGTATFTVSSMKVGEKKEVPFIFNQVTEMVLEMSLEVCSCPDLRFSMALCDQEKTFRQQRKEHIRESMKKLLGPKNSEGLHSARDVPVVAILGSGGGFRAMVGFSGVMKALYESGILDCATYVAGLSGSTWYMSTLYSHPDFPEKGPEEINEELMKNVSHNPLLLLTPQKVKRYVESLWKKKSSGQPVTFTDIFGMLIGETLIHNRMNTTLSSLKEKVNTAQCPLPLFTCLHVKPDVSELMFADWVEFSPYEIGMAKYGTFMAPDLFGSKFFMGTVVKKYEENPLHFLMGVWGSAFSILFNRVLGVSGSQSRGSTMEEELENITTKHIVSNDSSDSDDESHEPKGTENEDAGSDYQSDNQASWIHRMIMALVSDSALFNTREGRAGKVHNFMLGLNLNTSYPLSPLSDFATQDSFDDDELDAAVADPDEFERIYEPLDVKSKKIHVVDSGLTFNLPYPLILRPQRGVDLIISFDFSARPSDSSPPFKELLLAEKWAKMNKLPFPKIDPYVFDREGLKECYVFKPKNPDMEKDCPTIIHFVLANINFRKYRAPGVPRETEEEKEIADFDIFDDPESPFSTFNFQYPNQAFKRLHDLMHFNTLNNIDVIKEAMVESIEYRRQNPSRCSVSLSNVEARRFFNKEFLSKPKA

RAW 264.7 macrophages = assay type: cell-based; settings: Mus musculus; for inhibition at 25 µM: RAW264.7, read-out: AA Release Inhibition (%); for IC50: RAW264.7, read-out: IC50 for the inhibition of arachidonic acid release, RAW 264.7 cells stimulated with Kdo2-Lipid A, concentration for half maximal inhibition of the maximum inhibition observed
How it was run: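 Mouse RAW 264.7 macrophages were grown in DMEM with 10% FBS, 2 mM glutamine, penicillin/streptomycin and non-essential amino acids at 37 °C in 5% CO2. Cells were seeded at 2 × 10^6 per well and left to adhere overnight. Test compound (25 μM) was added 30 min before Kdo2-Lipid A, and supernatants were collected 1 h later. AA was extracted, quantified by HPLC-MS and normalized to cell number by DNA quantitation.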

GVIA iPLA2 = target: T2, GVIA iPLA2 (Homo sapiens, UniProt O60733); settings: reference 2-oxoamide inhibitors; ref [15]; cited from earlier work
T2 sequence (O60733 1-806): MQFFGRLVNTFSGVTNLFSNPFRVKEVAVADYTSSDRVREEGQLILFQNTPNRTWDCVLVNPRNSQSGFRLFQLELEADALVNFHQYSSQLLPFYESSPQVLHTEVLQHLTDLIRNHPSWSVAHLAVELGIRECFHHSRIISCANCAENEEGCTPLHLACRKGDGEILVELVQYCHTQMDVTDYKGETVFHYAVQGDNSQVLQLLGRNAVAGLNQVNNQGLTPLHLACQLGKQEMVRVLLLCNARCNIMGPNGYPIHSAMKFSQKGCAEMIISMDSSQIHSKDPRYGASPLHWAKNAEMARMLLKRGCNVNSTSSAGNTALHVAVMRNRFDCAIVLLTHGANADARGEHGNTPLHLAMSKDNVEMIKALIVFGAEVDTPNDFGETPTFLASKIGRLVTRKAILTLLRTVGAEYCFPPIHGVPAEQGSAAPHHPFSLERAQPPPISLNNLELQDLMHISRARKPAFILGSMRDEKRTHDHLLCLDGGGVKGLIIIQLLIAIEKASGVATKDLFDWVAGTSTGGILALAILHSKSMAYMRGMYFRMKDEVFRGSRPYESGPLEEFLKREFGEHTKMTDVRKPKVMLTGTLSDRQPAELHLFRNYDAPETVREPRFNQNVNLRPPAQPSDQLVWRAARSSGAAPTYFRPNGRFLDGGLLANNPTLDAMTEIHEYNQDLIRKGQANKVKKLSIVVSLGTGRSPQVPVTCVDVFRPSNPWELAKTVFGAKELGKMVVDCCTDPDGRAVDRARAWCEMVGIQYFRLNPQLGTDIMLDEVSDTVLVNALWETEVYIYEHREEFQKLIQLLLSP

GIVA cPLA2 [2] = target: T1, GIVA cPLA2; settings: reference 2-oxoamide inhibitors; ref [15]; cited from earlier work

For `CCCCCCCCCCCCCCC(=O)C(=O)N[C@H](C(=O)NCC(=O)O)C(C)C` [Compound 9b, (S)-2-(3-Methyl-2-(2-oxohexadecanamido)butanamido)acetic acid], the “GIVA cPLA2 XI(50)” value (GIVA cPLA2 [1]) was 0.061 ± 0.017 mole fraction.

In the case of `CCCCCCCCCCCCCCC(=O)C(=O)N[C@@H](CCCC)C(=O)NCC(=O)OC` [Compound 4a, (S)-Methyl 2-(2-(2-oxohexadecanamido)hexanamido)acetate], the “GIVA cPLA2 XI(50)” value (GIVA cPLA2 [1]) is reported as 0.021 ± 0.009 mole fraction.

`CCCCCCCCCCCCCCC(=O)C(=O)NCCCC(=O)O` [Compound 19] showed an inhibition at 25 µM (RAW 264.7 macrophages) of 52 ± 5% and an IC50 (RAW 264.7 macrophages) of about 25 µM.

Molecule `CCCCCCCCCCCCCCC(=O)C(=O)N[C@H](CCC(=O)O)CC(C)C` [Compound 25] has an inhibition at 25 µM (RAW 264.7 macrophages) of 62 ± 5%.

In the case of `CCCCCCCCCCCCCCC(=O)C(=O)NCC(=O)OC` [Compound 37], the inhibition at 25 µM (RAW 264.7 macrophages) is reported as 30 ± 2%.

With `CCCCCCCCCCCCCCC(=O)C(=O)N[C@H](C(=O)NCC(=O)OC(C)(C)C)C(C)C` [Compound 8b, (S)-tert-Butyl 2-(3-methyl-2-(2-oxohexadecanamido)butanamido)acetate] the “GIVA cPLA2 XI(50)” value (GIVA cPLA2 [1]) was 0.028 ± 0.015 mole fraction.

`CCCCCCCCCCCCCCC(=O)C(=O)N[C@@H](CCCC)CCC(=O)O` [Compound 26] showed an inhibition at 25 µM (RAW 264.7 macrophages) of 79 ± 0.5%.

Molecule `CCCCCCCCCCC(=O)C(=O)N[C@@H](CCCC)CCC(=O)O` [Compound 20] has an inhibition at 25 µM (RAW 264.7 macrophages) of 56 ± 6% and an IC50 (RAW 264.7 macrophages) of 10 µM.

Work on `CCCCCCCCCCCCCCC(=O)C(=O)NCCCCC(=O)OC(C)(C)C` [Compound 34] yielded an inhibition at 25 µM (RAW 264.7 macrophages) of 11 ± 6%.

For `CCCCCCCCCCCCCCC(=O)C(=O)NCCCC(=O)COCC` [AX048], the “GVIA iPLA2 XI(50)” value (GVIA iPLA2) is given as 0.027 ± 0.009 ^b mole fraction and the “GIVA cPLA2 XI(50)” value (GIVA cPLA2 [2]) is given as 0.022 ± 0.009 ^b mole fraction.

For `CCCCCCCCCCCCCCC(=O)C(=O)N[C@H](/C=C/C(=O)O)CCCC` [Compound 30], the inhibition at 25 µM (RAW 264.7 macrophages) was 74 ± 8% and the IC50 (RAW 264.7 macrophages) was about 25 µM.

`CCCCCCCCCCCCCCC(=O)C(=O)N[C@@H](CCCC)CCCC(=O)O` [Compound 35] showed an inhibition at 25 µM (RAW 264.7 macrophages) of 59 ± 4% and an IC50 (RAW 264.7 macrophages) of 7 µM.

With `CCCCCCCCCCCCCCC(=O)C(=O)N[C@@H](CCCC)C(=O)NCC(=O)O` [Compound 9a, (S)-2-(2-(2-Oxohexadecanamido)hexanamido)acetic acid] the “GIVA cPLA2 XI(50)” value (GIVA cPLA2 [1]) was 0.035 ± 0.014 mole fraction.

For `CCCCCCCCCCCCCCC(=O)C(=O)N[C@@H](CCCC)COCC(=O)O` [Compound 18, (S)-2-(2-(2-oxohexadecanamido)hexyloxy)acetic acid], the IC50 (RAW 264.7 macrophages) was about 2 µM and the “GIVA cPLA2 XI(50)” value (GIVA cPLA2 [1]) was 0.017 mole fraction and 0.017 ± 0.002 mole fraction.

Molecule `CCCCCCCCCCCCCCC(=O)C(=O)N[C@H](/C=C/C(=O)OCC)CCCC` [Compound 33] has an inhibition at 25 µM (RAW 264.7 macrophages) of 16 ± 6%.

In the case of `CCCCCCCCCCCCCCC(=O)C(=O)NCCCC(=O)CO` [AX006], the “GIVA cPLA2 XI(50)” value (GIVA cPLA2 [2]) is listed as 0.024 mole fraction and 0.024 ± 0.015 ^b mole fraction.

Work on `CCCCCCCCCCC(=O)C(=O)N[C@@H](CCCC)C(=O)O` [Compound 21] yielded an inhibition at 25 µM (RAW 264.7 macrophages) of 27 ± 6%.

For `CCCCCCCCCCCCCCC(=O)C(=O)N[C@H](/C=C/C=C/C(=O)O)CCCC` [Compound 28], the inhibition at 25 µM (RAW 264.7 macrophages) was 6 ± 10%.
